Results from ChEMBL document CHEMBL1134379, “Covalently induced activation of the delta opioid receptor by a fluorogenic affinity label, 7'-(phthalaldehydecarboxamido)naltrindole (PNTI)” (J Med Chem, 2001).

Tests used:
[1] = biological target: T1, Delta-type opioid receptor (Homo sapiens, UniProt P41143); assay: Irreversible binding to delta receptor after pretreatment with naloxone (1 uM) at 20 nM of the compound.
[2] = biological target: T1, Delta-type opioid receptor; assay: Irreversible binding to delta receptor before pretreatment with naloxone (1 uM) at 1 uM of the compound.
[3] = biological target: T1, Delta-type opioid receptor; assay: Irreversible binding to delta receptor before pretreatment with naloxone (1 uM) at 20 nM of the compound.
[4] = biological target: T1, Delta-type opioid receptor; assay: Irreversible binding to delta receptor after pretreatment with naloxone (1 uM) at 1 uM of the compound.
Mu-type opioid receptor = Mu-type opioid receptor (Homo sapiens, UniProt P35372); assay: Binding affinity towards mu-opioid receptor from CHO cells; format: cell-based, Cricetulus griseus
Mus musculus [5] = assay: Antinociceptive activity by mouse tail-flick antinociceptive assay after icv administration in mouse.; format: functional
Mus musculus [6] = organism: Mus musculus; assay: Agonist activity in mouse vas deferens (MVD) assay.; format: functional, organism-based
In short: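 Electrically stimulated mouse vas deferens preparation. The compound's inhibition of the twitch was measured and the IC50 was derived from the concentration–effect curve.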

[7] = biological target: T1, Delta-type opioid receptor; assay: Irreversible binding to delta receptor before pretreatment with naloxone (1 uM) at 1 uM
[8] = biological target: T1, Delta-type opioid receptor; assay: Binding affinity towards delta-opioid receptor from CHO cells; format: cell-based, Cricetulus griseus
[9] = biological target: Kappa-type opioid receptor (Homo sapiens, UniProt P41145); assay: Binding affinity towards opioid receptor kappa 1 from CHO cells; format: cell-based, Cricetulus griseus
Kappa-type opioid receptor, sequence (P41145 whole entry): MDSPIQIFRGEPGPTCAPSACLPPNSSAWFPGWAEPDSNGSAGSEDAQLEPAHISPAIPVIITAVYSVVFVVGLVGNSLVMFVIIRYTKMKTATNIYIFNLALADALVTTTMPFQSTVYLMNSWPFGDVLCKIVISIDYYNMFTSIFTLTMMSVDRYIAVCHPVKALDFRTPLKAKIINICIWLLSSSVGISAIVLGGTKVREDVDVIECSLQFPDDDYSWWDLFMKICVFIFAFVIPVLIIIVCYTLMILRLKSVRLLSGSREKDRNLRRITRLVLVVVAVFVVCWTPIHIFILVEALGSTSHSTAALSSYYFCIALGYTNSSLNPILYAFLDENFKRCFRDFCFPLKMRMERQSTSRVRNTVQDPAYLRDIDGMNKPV

T1 sequence (P41143 whole entry): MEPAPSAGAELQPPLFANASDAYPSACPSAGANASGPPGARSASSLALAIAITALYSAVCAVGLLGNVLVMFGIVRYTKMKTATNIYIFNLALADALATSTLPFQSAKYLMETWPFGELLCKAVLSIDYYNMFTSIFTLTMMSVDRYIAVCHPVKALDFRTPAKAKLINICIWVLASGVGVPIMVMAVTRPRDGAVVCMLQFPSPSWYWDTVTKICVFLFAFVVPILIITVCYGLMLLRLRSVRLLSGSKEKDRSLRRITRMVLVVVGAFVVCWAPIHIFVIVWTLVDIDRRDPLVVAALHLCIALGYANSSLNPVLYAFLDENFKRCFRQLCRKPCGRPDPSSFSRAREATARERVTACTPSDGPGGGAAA
Mu-type opioid receptor, sequence (P35372 whole entry): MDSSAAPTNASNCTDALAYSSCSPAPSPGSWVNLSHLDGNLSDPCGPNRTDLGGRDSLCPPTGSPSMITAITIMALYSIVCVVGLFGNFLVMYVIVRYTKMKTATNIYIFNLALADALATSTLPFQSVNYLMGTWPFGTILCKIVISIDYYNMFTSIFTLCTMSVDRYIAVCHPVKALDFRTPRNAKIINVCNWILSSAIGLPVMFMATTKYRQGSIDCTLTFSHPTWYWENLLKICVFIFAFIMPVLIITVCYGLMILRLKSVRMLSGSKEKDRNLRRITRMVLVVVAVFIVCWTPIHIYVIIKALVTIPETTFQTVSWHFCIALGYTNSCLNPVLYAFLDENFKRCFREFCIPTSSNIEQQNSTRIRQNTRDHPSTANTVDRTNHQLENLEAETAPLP

SMILES | Binding [1] | Binding [2] | Binding [3] | Binding [4] | Ki (Mu-type opioid receptor) | ED50 (Mus musculus [5]) | IC50 (Mus musculus [6]) | Binding [7] | Ki [8] | Ki [9]
O=C(Nc1cccc2c3c([nH]c12)C1Oc2c(O)ccc4c2[C@@]12CCN(CC1CC1)[C@H](C4)[C@]2(O)C3)c1ccccc1 (stereo partly drawn) | 70% | 7% | 42% | 20% |  |  |  |  |  | 
O=Cc1ccc(C(=O)Nc2cccc3c4c([nH]c23)C2Oc3c(O)ccc5c3[C@@]23CCN(CC2CC2)[C@H](C5)[C@]3(O)C4)cc1C=O (stereo partly drawn) | 28% |  | 30% | 10% | 14.9 nM | 2.06 nM | 0.12 nM | 3% | 1.9 nM | 20.1 nM
